From ChEMBL document CHEMBL4765278, “Synthesis of antiplatelet ortho-carbonyl hydroquinones with differential action on platelet aggregation stimulated by collagen or TRAP-6” (Eur J Med Chem, 2020)
Calls of active or inactive are those of the source. No cut-off for these calls is given here.

What was measured:
[1] = test system: Platelet; test: Cytotoxicity against human Platelet assessed as increase in LDH leakage at 200 uM after 10 mins by LDH assay; assay type: cell-based
Outline: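 Washed platelets (3x10^8/mL) incubated 10 min at 37°C with compound (200 μM), then centrifuged 800 x g for 8 min. Supernatant LDH kit read at 490 nm; 10% Triton X-100 served as positive control.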

[2] = Inhibition of TRAP6-induced platelet aggregation in human platelet preincubated for 5 mins followed by 10 uM TRAP6-stimulation and measured after 6 mins by lumi-aggregometric method relative to control; assay type: functional; details: time 11 min
Outline: (§1)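 Washed platelets (3x10^8/mL) preincubated 5 min with 2 mM CaCl2 plus compound, then challenged at maximal agonist level, 10 μM TRAP-6 or 2 collagen as printed. Transmission followed 6 min and compared with DMSO 0.2% control; n=3.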

[3] = test system: Platelet; test: Antiplatelet activity in human Platelet assessed as inhibition of collagen-induced p-selectin protein expression at 2 to 20 uM by flow cytometric analysis; assay type: functional, cell-based; details: dose 2-20 µM
[4] = test system: Platelet; test: Antiplatelet activity in human Platelet assessed as intracellular ATP level at 2 to 20 uM by Cell Titer-Glo luminescent cell viability assay; assay type: functional, cell-based; details: dose 2-20 µM
Outline: (§2)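 Intraplatelet ATP in resting washed human platelets measured by CellTiter-Glo luminescence following the kit instructions. Mean ± SEM of n=3 experiments.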

[5] = Selectivity index, ratio of IC50 for inhibition of TRAP6-induced platelet aggregation in human platelet to IC50 for inhibition of collagen-induced platelet aggregation in human platelet; assay type: functional
Outline: (§3)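 Light transmission aggregometry of washed human platelets (3x10^8/mL) preincubated 5 min with 2 mM CaCl2 plus compound (0.2 to 200 μM; DMSO 0.2% vehicle). Aggregation induced by TRAP-6 (5 μM) or collagen (1 μg/mL) and followed 6 min. IC50 from dose-response curves, mean ± SEM of three experiments. S.I. = IC50 TRAP-6/IC50 collagen.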

[6] = test system: Platelet; test: Antiplatelet activity in human Platelet assessed as mitochondrial membrane potential loss at 2 to 20 uM by TMRM staining based flow cytometric analysis; assay type: functional, cell-based; details: dose 2-20 µM
Outline: (§4)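 Washed platelets loaded with TMRM (100 nM), then incubated with DMSO 0.2%, compound or FCCP (1 μM) at 37°C for 20 min; ΔΨm by flow cytometry.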

[7] = test system: Platelet; test: (§5) Inhibition of TRAP6-induced platelet aggregation in human platelet preincubated for 5 mins followed by TRAP6-stimulation and measured after 6 mins by lumi-aggregometric method; assay type: functional, tissue-based; details: time 11.0 min; outline: as §3
[8] = as §5; assay type: functional, tissue-based; outline: as §3
[9] = test system: Platelet; test: Antiplatelet activity in human Platelet assessed as ROS production at 2 to 20 uM by DHE staining based flow cytometric analysis; assay type: functional, cell-based; details: dose 2-20 µM
Outline: (§6)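 Washed human platelets (5x10^7/mL) exposed to compounds with 10 μM dihydroethidium for 20 min at 37°C; ROS read by flow cytometry. Mean ± SEM of three experiments.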

[10] = test system: Platelet; test: Antiplatelet activity in human Platelet assessed as inhibition of collagen-induced GP2a/3b activation at 2 to 20 uM by flow cytometric analysis; assay type: functional, cell-based; details: dose 2-20 µM
[11] = test system: Platelet; test: (§7) Inhibition of collagen-induced platelet aggregation in human platelet preincubated for 5 mins followed by collagen-stimulation and measured after 6 mins by lumi-aggregometric method; assay type: functional, tissue-based; details: time 11.0 min; outline: as §3
[12] = as §7; assay type: functional, tissue-based; outline: as §3
[13] = test system: Platelet; test: Effect on platelet activation in human collagen/TRAP6-inducrd human Platelet assessed as positive subpopulation cells at 2 to 20 uM by annexin V-FITC staining based flow cytometric analysis; assay type: functional, tissue-based; details: dose 2-20 µM
Outline: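 Washed platelets (3x10^8/mL) preincubated 5 min with 2 mM CaCl2 plus compound and stimulated with collagen + TRAP-6. Diluted in annexin V binding buffer and stained with annexin V-FITC and anti-CD61-PE for 25 min in the dark; flow cytometry.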

[14] = test system: Platelet; test: Antiplatelet activity in human Platelet assessed as intracellular NADH level at 2 to 20 uM by fluorescence assay; assay type: functional, cell-based; details: dose 2-20 µM
Outline: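 NAD(P)H autofluorescence in resting washed platelets, excitation 340 nm and emission 428 nm. Mean ± SEM of n=3.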

[15] = test system: Platelet; test: Antiplatelet activity in human Platelet assessed as intracellular calcium level at 2 to 20 uM preincubated for 5 mins and measured for 15 sec by Fluo-3-AM staining based assay; assay type: functional, cell-based; details: dose 2-20 µM
Outline: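 Washed platelets (5x10^7/mL) loaded with Fluo-3-AM (0.4 μM) for 30 min at RT, then given vehicle (DMSO 0.2%) or compound for 5 min. Baseline recorded 15 s, then FCCP (1 μM) added and read 60 s more by flow cytometry. Expressed relative to control.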

[16] = test system: Platelet; test: Antiplatelet activity in human Platelet assessed as inhibition of collagen-induced ATP secretion at 2 to 20 uM by Cell Titer-Glo luminescent cell viability assay; assay type: functional, cell-based; details: dose 2-20 µM
[17] = Inhibition of collagen-induced platelet aggregation in human platelet preincubated for 5 mins followed by 2 ug/ml collagen-stimulation and measured after 6 mins by lumi-aggregometric method relative to control; assay type: functional; details: time 11 min; outline: as §1
[18] = test system: Platelet; test: Antiplatelet activity in human Platelet assessed as inhibition of TRAP6-induced ATP secretion at 2 to 20 uM by Cell Titer-Glo luminescent cell viability assay; assay type: functional, cell-based; details: dose 2-20 µM
[19] = test system: Platelet; test: Antiplatelet activity in human Platelet assessed as inhibition of TRAP6-induced CD63 expression at 2 to 20 uM by flow cytometric analysis; assay type: functional, cell-based; details: dose 2-20 µM
[20] = test system: Platelet; test: Antiplatelet activity in human Platelet assessed as inhibition of TRAP6-induced GP2a/3b activation at 2 to 20 uM by flow cytometric analysis; assay type: functional, cell-based; details: dose 2-20 µM
[21] = test system: Platelet; test: Antiplatelet activity in human Platelet assessed as increase in ROS production at 20 uM by DHE staining based flow cytometric analysis; assay type: functional, cell-based; outline: as §6
[22] = test system: Platelet; test: Antiplatelet activity in human Platelet assessed as mitochondrial membrane potential loss at 20 uM by TMRM staining based flow cytometric analysis; assay type: functional, cell-based; outline: as §4
[23] = test system: Platelet; test: Antiplatelet activity in human Platelet assessed as inhibition of TRAP6-induced p-selectin protein expression at 2 to 20 uM by flow cytometric analysis; assay type: functional, cell-based; details: dose 2-20 µM
[24] = test system: Platelet; test: Antiplatelet activity in human Platelet assessed as decrease in intracellular ATP level at 20 uM by Cell Titer-Glo luminescent cell viability assay; assay type: functional, cell-based; outline: as §2

| Structure (SMILES) | Activity [1] | Ratio IC50 [5] | IC50 [8] [µM] | IC50 [12] [µM] | further results |
| --- | --- | --- | --- | --- | --- |
| CCCCCCCC1=CC(C)(C)c2c(O)ccc(O)c2C1=O | Toxic | – | – | – | – |
| O=C1C=CC2(CCCC2)c2c(O)ccc(O)c21 | Non-Toxic | 56.5 | > 100 | 1.77 | inhibition (INH) [2]: 100%; inhibition [3]: Active; Activity [4]: inactive; Activity [6]: inactive; inhibition [7]: Dose-dependent effect; Activity [9]: inactive; inhibition [10]: Active; inhibition [11]: Dose-dependent effect; Activity [13]: inactive; Activity [14]: inactive; Activity [15]: inactive; inhibition [16]: Active; inhibition (INH) [17]: 100% |
| CCC1(CC)C=CC(=O)c2c(O)ccc(O)c21 | Non-Toxic | 0.9 | 31.9 | 35.3 | – |
| CCCCCC1=CC(C)(C)c2c(O)ccc(O)c2C1=O | Toxic | – | – | – | – |
| O=C1C=CC2(CCCC2)c2c(O)c3c(c(O)c21)CC=CC3 | Non-Toxic | 3.92 | > 100 | 25.5 | – |
| CCC1(CC)C=CC(=O)c2c(O)c3c(c(O)c21)CC=CC3 | Non-Toxic | 0.69 | 11.9 | 17.1 | inhibition (INH) [2]: 100%; inhibition [18]: Active; inhibition [19]: Active; inhibition [20]: Active; Activity [21]: Active; inhibition [7]: Dose-dependent effect; Activity [22]: Active; inhibition [23]: Active; inhibition [11]: Dose-dependent effect; Activity [13]: inactive; Activity [14]: inactive; Activity [15]: inactive; Activity [24]: Active; inhibition (INH) [17]: 100% |
| CC1C=CC(CO)c2c(O)c3c(c(O)c21)C(C)(C)C=CC3=O (stereo not given) | Non-Toxic | 1.37 | 15.8 | 11.5 | – |
| Cc1c(C)c(O)c2c(c1O)C(=O)C=CC2(C)C | Non-Toxic | 8.35 | > 100 | 12 | – |
| CC1C=CC(CO)c2c(O)c3c(c(O)c21)C(=O)C=CC3(C)C (stereo not given) | Non-Toxic | 22.83 | > 100 | 4.38 | – |
| CC1C=CC(COC(=O)C2CCCCC2)c2c(O)c3c(c(O)c21)C(C)(C)C=CC3=O (stereo not given) | Non-Toxic | – | > 100 | > 100 | – |
| CC1(C)C=CC(=O)c2c(O)c3c(c(O)c21)CC=CC3 | Non-Toxic | 4.86 | > 100 | 20.6 | – |
| CCCSc1nc(N[C@@H]2C[C@H]2c2ccc(F)c(F)c2)c2nnn([C@@H]3C[C@H](OCCO)[C@@H](O)[C@H]3O)c2n1 [TICAGRELOR] | – | 2 | 4 | 2 | – |
| CC1C=CC(COC(=O)C2CCCCC2)c2c(O)c3c(c(O)c21)C(=O)C=CC3(C)C (stereo not given) | Non-Toxic | – | > 100 | > 100 | – |
| CCCCCCC1=CC(C)(C)c2c(O)ccc(O)c2C1=O | Toxic | – | – | – | – |
| CC1(C)C=CC(=O)c2c(O)ccc(O)c21 | Non-Toxic | 7 | > 100 | 14.3 | – |
